Drawing on ChEMBL document CHEMBL3124841, “Discovery of vinyl sulfones as a novel class of neuroprotective agents toward Parkinson's disease therapy” (J Med Chem, 2014), this text covers Time, Activity and fold change (FC) for one molecule.

For data set [1], the system named is Mus musculus. In words: Inhibition of motor deficits in MPTP-induced C57Bl/6 mouse parkinson's disease model assessed as time taken to climb down at 10 mg/kg/day, po for 3 days administered first dose at 24 hrs prior to first injection of 4X 20 mg/kg, ip MPTP challenge by vertical grid test (reference value: 22.4 +/-3.9 s). Type of data set: functional.
Data set [2] deals with T1, Nuclear factor erythroid 2-related factor 2 (Mus musculus) (UniProt Q60795).
T1 sequence (whole entry): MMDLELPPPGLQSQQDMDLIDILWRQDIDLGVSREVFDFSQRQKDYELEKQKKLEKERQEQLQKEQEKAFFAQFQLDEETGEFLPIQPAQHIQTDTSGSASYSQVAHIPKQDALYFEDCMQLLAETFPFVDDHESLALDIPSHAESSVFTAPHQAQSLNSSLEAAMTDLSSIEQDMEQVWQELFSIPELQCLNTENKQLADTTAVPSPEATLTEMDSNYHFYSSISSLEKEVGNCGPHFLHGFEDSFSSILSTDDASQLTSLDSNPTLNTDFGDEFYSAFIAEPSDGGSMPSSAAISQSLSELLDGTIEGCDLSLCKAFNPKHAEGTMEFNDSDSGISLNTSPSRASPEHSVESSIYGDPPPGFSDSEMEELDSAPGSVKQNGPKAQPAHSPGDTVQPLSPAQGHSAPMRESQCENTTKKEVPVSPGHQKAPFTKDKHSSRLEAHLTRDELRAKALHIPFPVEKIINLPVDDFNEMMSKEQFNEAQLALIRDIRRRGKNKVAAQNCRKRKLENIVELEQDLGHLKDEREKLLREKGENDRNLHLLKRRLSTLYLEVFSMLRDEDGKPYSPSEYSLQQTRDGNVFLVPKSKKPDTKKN
In words: Induction of Nrf2-dependent HO1 protein expression in mouse CATH.a cells at 0.1 uM after 24 hrs by western blot analysis. It is filed as cell-based. The method in brief:
(§1)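 Cells (CATH.a) exposed to graded concentrations for 24 h, lysed in RIPA buffer with protease inhibitors. Equal protein separated on 10% SDS gel, blotted; primary antibodies overnight at 4 °C, HRP secondary, chemiluminescence. Densitometry normalized to β-actin. At least duplicate cultures, fold of untreated control ± SEM.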

The species entered for data set [3] is Mus musculus. In words: Neuroprotection against BH4-induced mouse CATH.a cell death assessed as cell viability at 0.1 uM treated for 20 hrs prior to BH4 challenge for 24 hrs by ATP assay. Type of data set: functional. The method in brief: (§2)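 CATH.a cells (2.4 × 10⁴/well) pretreated with graded concentrations for 20 h, then challenged with 200 μM BH4 for a further 24 h. Viability as cellular ATP by CellTiter-Glo luminescence. At least duplicate cultures, percent of untreated control ± SEM, compared with BH4-treated cells.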

For data set [4], the target named is T1, Nuclear factor erythroid 2-related factor 2 (Mus musculus). Briefly: Induction of Nrf2 nuclear translocation in mouse CATH.a cells at 1 uM after 3 hrs by western blot analysis. Type of data set: cell-based. In a few lines:
(§3)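 Mouse DAergic CATH.a cells treated at various concentrations for 3 h. Nuclei isolated by hypotonic HEPES buffer/NP-40 lysis, then nuclear proteins extracted in 400 mM NaCl HEPES buffer. Nrf2 Western blot with lamin B as nuclear marker, chemiluminescent detection, densitometry. At least duplicate cultures, expressed as fold induction over untreated control ± SEM.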

In data set [5] the test system is Mus musculus. In words: Neuroprotective activity against MPTP-induced neurodegeneration in C57Bl/6 mouse parkinson's disease model assessed as increase in DAergic fibers in striatum at 10 mg/kg/day, po for 3 days administered first dose at 24 hrs prior to first injection of 4X 20 mg/kg, ip MPTP challenge measured 7 days after first MPTP injection by immunohistochemistry. It is filed as functional, organism-based. The method in brief: (§4)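 Male C57Bl/6 mice (23−25 g, n = 10/group) dosed orally at 10 mg/kg/day for 3 days, vehicle N-methyl-2-pyrrolidone and 20% Tween 80 in saline. MPTP 4 × 20 mg/kg ip 2 h apart, starting 24 h after first oral dose. Perfusion-fixed 7 days after first MPTP; TH immunostaining, nigral cells counted and striatal fibers densitometered on five sections each, 80 μm apart. Expressed as % vehicle control ± SEM.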

Data set [6] has as its target T1, Nuclear factor erythroid 2-related factor 2 (Mus musculus). Briefly: Induction of Nrf2-dependent NQO1 gene expression in mouse CATH.a cells after 6 hrs by RT-PCR analysis. Type of data set: cell-based. In a few lines:
(§5)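 CATH.a cells grown in RPMI 1640 with 8% horse serum and 4% FBS, exposed to graded concentrations for 6 h. mRNA analysed by RT-PCR with gene-specific primers, products run on 1% agarose gel, band densitometry normalized to GAPDH. At least duplicate cultures; fold induction versus untreated control ± SEM.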

Data set [7] has the same target. Briefly: Induction of Nrf2-dependent NQO1 gene expression in mouse CATH.a cells at 1 uM after 6 hrs by RT-PCR analysis relative to control. It is filed as cell-based. In a few lines:
as §5

For data set [8] the target is unchanged. Briefly: Induction of Nrf2-dependent HO1 gene expression in mouse CATH.a cells at 0.1 uM after 6 hrs by RT-PCR analysis. Type of data set: cell-based. In a few lines:
as §5

Data set [9] deals with Mus musculus. Briefly: Effect on DAergic neurons in C57Bl/6 mouse SN at 10 mg/kg/day, po for 3 days by immunohistochemistry. It is filed as ADME, organism-based. On the set-up: route oral. The settings on record: in vivo, 72 h. The method in brief:
as §4

In data set [10] the target is T1, Nuclear factor erythroid 2-related factor 2 (Mus musculus). Briefly: Induction of Nrf2 nuclear translocation in mouse CATH.a cells at 10 uM after 3 hrs by western blot analysis relative to control. Type of data set: cell-based. In a few lines: as §3
In data set [11] the test system is Mus musculus. In words: Neuroprotective activity against MPTP-induced neurodegeneration in C57Bl/6 mouse parkinson's disease model assessed as increase in DAergic neurons in SN at 10 mg/kg/day, po for 3 days administered first dose at 24 hrs prior to first injection of 4X 20 mg/kg, ip MPTP challenge measured 7 days after first MPTP injection by immunohistochemistry. It is filed as functional, organism-based. The method in brief:
as §4

In data set [12] the target is T1, Nuclear factor erythroid 2-related factor 2 (Mus musculus). In words: Induction of Nrf2-dependent GCLM gene expression in mouse CATH.a cells at 0.1 uM after 6 hrs by RT-PCR analysis. Type of data set: cell-based. In a few lines:
as §5

The target is the same in data set [13]. Briefly: Induction of Nrf2-dependent GCLM gene expression in mouse CATH.a cells at 10 uM after 6 hrs by RT-PCR analysis relative to control. Type of data set: cell-based. The method in brief: as §5
Data set [14] is filed under the species Mus musculus. Briefly: Neuroprotection against BH4-induced mouse CATH.a cell death assessed as cell viability at >0.1 uM treated for 20 hrs prior to BH4 challenge for 24 hrs by ATP assay. Type of data set: functional. The method in brief: as §2
The target of data set [15] is T1, Nuclear factor erythroid 2-related factor 2 (Mus musculus). Briefly: Induction of Nrf2-dependent HO1 gene expression in mouse CATH.a cells at 1 to 10 uM after 6 hrs by RT-PCR analysis relative to control. Type of data set: cell-based. The method in brief: as §5
The target is the same in data set [16]. Briefly: Induction of Nrf2-dependent GCLM protein expression in mouse CATH.a cells at 0.1 uM after 24 hrs by western blot analysis. It is filed as cell-based. The method in brief:
as §1

For data set [17] the target is unchanged. Briefly: Induction of Nrf2-dependent HO1 protein level in mouse BV-2 cells at 20 uM after 24 hrs by sandwich ELISA relative to control. Type of data set: cell-based. The method in brief: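 Murine BV-2 microglia in DMEM/10% FBS, 2.0 × 10⁴ cells per well, treated at 20 μM for 24 h in triplicate. Lysates in NP-40 Tris buffer (pH 8.0) diluted tenfold; HO-1 measured by sandwich ELISA with HRP-streptavidin and Amplex Red fluorescence (ex 530/em 590 nm). Expressed as % of 0.04% DMSO vehicle control ± SEM; sulforaphane 5 μM as reference.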

For data set [18] the target is unchanged. In words: Induction of Nrf2-dependent GCLC protein expression in mouse CATH.a cells after 24 hrs by western blot analysis. It is filed as cell-based. In a few lines: as §1

Activity calls are given as the source filed them. The rule behind the calls is not given here.

As for `COc1ccccc1S(=O)(=O)/C=C/c1ccccc1Cl`, the Time in the data set on Mus musculus [1] was determined as 6.3 s. The result in data set [2], in data set [8], in data set [12] and in [16] was inactive. Besides, the outcome (in the data set filed under Mus musculus [3]; in data set [4]; in the data set with Mus musculus [5]; with Mus musculus [11]; in the data set filed under Mus musculus [14]) was Active. Besides, the Activity entry in [6] was “Dose-dependent effect”; with Mus musculus [9], “Non-toxic”; in data set [18] it was “Dose-dependent effect”. In addition, the fold change (FC) in data set [7] was 1.95; in [10] it was 3.5; in data set [13], 2.56; in [15] it was 3; in data set [17] it was 3.8.
